We go through eleven compounds from ChEMBL document CHEMBL4715907, “Cytoprotective activities of kinetin purine isosteres” (Bioorg Med Chem, 2021).

Calls of active or inactive are those of the source. The rule behind the calls is not given here.

Test system in the first data set: not listed separately
The data set can be described thus: Stability in human plasma assessed as parent compound remaining at 2 uM measured up to 120 mins by RF-MS analysis. The following applies: read-out: Stabilty. It counts as ADME, cell-free.
`c1coc(CNc2ncnc3[nH]nnc23)c1`: the remaining at 2 h, 2 µM came to 83%.
Consider `c1coc(CNc2ccnc3ccnn23)c1`, for which the remaining at 2 h, 2 µM was found to be 83%.
Take `c1coc(CNc2ncnc3sccc23)c1`: the remaining at 2 h, 2 µM was 83%.
Take `c1coc(CNc2nccc3[nH]cnc23)c1`: the remaining at 2 h, 2 µM was 83%.
Turning to `c1coc(CNc2ncnc3[nH]ccc23)c1`, the remaining at 2 h, 2 µM is 83%.
Same read-out and setting: under `c1coc(CNc2ncnc3ccsc23)c1` stands 83%; under `c1coc(CNc2ncnc3cc[nH]c23)c1`, 83%.

Test system in the next data set: not listed separately
The data set can be described thus: Apparent permeability of compound in human Caco2 cells. It counts as ADME, cell-based. The following applies: Caco-2. (Passage across Caco-2 layers is used to estimate intestinal permeability.)
As for `c1coc(CNc2ncnc3[nH]nnc23)c1`, the apparent permeability (Papp) (usually the rate of passage across a membrane or cell layer, normalised by area and donor concentration) worked out at 7.6 ×10⁻⁶ cm/s.
The same measure, in the same setting: under `c1coc(CNc2ccnc3ccnn23)c1` stands 7.6 ×10⁻⁶ cm/s.
Still for that read-out and setting: under `c1coc(CNc2ncnc3sccc23)c1` stands 7.6 ×10⁻⁶ cm/s.
For `c1coc(CNc2nccc3[nH]cnc23)c1`, the Papp stood at 7.6 ×10⁻⁶ cm/s.
In the case of `c1coc(CNc2ncnc3[nH]ccc23)c1`, the apparent permeability (Papp) came out at 7.6 ×10⁻⁶ cm/s.
With `c1coc(CNc2ncnc3ccsc23)c1`, the apparent permeability (Papp) came to 7.6 ×10⁻⁶ cm/s.
On the same count and under the same terms, the figure for `c1coc(CNc2ncnc3cc[nH]c23)c1` is 7.6 ×10⁻⁶ cm/s.

Test system in a further data set: not listed separately
Put plainly: Stability in human liver microsomes assessed as parent compound remaining at 2 uM measured up to 60 mins by RF-MS analysis. It counts as ADME, Microsome. The following applies: read-out: Stabilty. A general note: Microsomes from liver hold many membrane-bound enzymes, among them those of drug oxidation.
Consider `c1coc(CNc2ncnc3[nH]nnc23)c1`, for which the remaining at 1 h, 2 µM is 78%.
In the case of `c1coc(CNc2ccnc3ccnn23)c1`, the remaining at 1 h, 2 µM was found to be 78%.
Regarding `c1coc(CNc2ncnc3sccc23)c1`, the remaining at 1 h, 2 µM amounted to 78%.
`c1coc(CNc2nccc3[nH]cnc23)c1`: the remaining at 1 h, 2 µM is 78%.
As for `c1coc(CNc2ncnc3[nH]ccc23)c1`, the remaining at 1 h, 2 µM is 78%.
Take `c1coc(CNc2ncnc3ccsc23)c1`: the remaining at 1 h, 2 µM was 78%.
For the compound `c1coc(CNc2ncnc3cc[nH]c23)c1`, the remaining at 1 h, 2 µM came out at 78%.

The target of the next data set is T1, Frataxin, mitochondrial (Homo sapiens) (UniProt Q16595).
T1 sequence (whole entry): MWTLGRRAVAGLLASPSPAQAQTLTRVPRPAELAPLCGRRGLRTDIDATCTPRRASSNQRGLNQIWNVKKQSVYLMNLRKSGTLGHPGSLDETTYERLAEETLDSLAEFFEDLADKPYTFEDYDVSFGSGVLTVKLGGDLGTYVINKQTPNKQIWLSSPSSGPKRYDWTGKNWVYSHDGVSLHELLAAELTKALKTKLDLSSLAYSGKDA
The data set can be described thus: Activation of His6-tagged-thrombin cleavage site-fused FXN (79 to 207 residues) (unknown origin) assessed as increase in Fe-S cluster biosynthesis at 30 to 500 uM by UV-visible spectroscopy relative to control. The following applies: dose 30-500 µM. Summed up:
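Mouse ISC machinery reconstituted in vitro from purified proteins under anaerobic conditions. Buffer was 50 mM Tris, 150 mM NaCl, pH 8, with 50 µM apo-ISCU loaded with one equivalent Fe2+, 5 µM NFS1-ISD11-ACP, 5 µM FDX2, 2 µM FDXR and 100 µM NADPH. Compounds in DMSO were tested at 30, 50, 100, 200 and 500; DMSO was equalized. 5 µM FXN served as positive control. Run in triplicate.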
`c1coc(CNc2nccc3[nH]cnc23)c1`: the Activity came out at 0.5%.

Test system in a further data set: not listed separately
Put plainly: Apparent permeability of compound in MDCK-MDR1 cells. The following applies: dog. It counts as ADME, cell-based, Canis lupus familiaris. The essentials:
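MDCK-MDR1 cells formed monolayers on 1 µm pore Transwell filters, used only if intact by Lucifer Yellow rejection. Cells were washed with HBSS and pre-equilibrated at pH 7.4 for 1 h, then exposed to 10 µM compound in HBSS pH 7.4 for 1 h, apical-to-basal and basal-to-apical. Donor and acceptor were quantified by RapidFire MS/MS (MRM). Papp = (dQ/dt)/(C0 × A), duplicates.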
With `c1coc(CNc2ncnc3[nH]nnc23)c1`, the Papp was 16.3 ×10⁻⁶ cm/s.
The same measure, in the same setting: under `c1coc(CNc2ccnc3ccnn23)c1` stands 16.3 ×10⁻⁶ cm/s; under `c1coc(CNc2ncnc3sccc23)c1`, 16.3 ×10⁻⁶ cm/s.
In the case of `c1coc(CNc2nccc3[nH]cnc23)c1`, the Papp was determined as 16.3 ×10⁻⁶ cm/s.
In the case of `c1coc(CNc2ncnc3[nH]ccc23)c1`, the Papp was determined as 16.3 ×10⁻⁶ cm/s.
Regarding `c1coc(CNc2ncnc3ccsc23)c1`, the apparent permeability coefficient (Papp) was found to be 16.3 ×10⁻⁶ cm/s.
For `c1coc(CNc2ncnc3cc[nH]c23)c1`, the Papp is 16.3 ×10⁻⁶ cm/s.

Test system in another data set: not listed separately
Put plainly: Protein binding in human plasma at 10 uM after 4 hrs by RF-MS analysis. It counts as ADME, cell-free. The following applies: read-out: PPB (converted).
For the compound `c1coc(CNc2ncnc3[nH]nnc23)c1`, the fraction unbound at 4 h, 10 µM was 0.871.
With `c1coc(CNc2ccnc3ccnn23)c1`, the fraction unbound at 4 h, 10 µM was 0.871.
As for `c1coc(CNc2ncnc3sccc23)c1`, the fraction unbound at 4 h, 10 µM was 0.871.
Take `c1coc(CNc2nccc3[nH]cnc23)c1`: the fraction unbound at 4 h, 10 µM is 0.871.
The same measure, in the same setting: the figure for `c1coc(CNc2ncnc3[nH]ccc23)c1` is 0.871.
As for `c1coc(CNc2ncnc3ccsc23)c1`, the fraction unbound at 4 h, 10 µM was 0.871.
As for `c1coc(CNc2ncnc3cc[nH]c23)c1`, the fraction unbound at 4 h, 10 µM was 0.871.

A further data set has as its system GM04663. The data set can be described thus: Cytoprotective activity in human GM04663 cells assessed as aberrant splicing of ELP1 mRNA expression at 50 uM incubated for 24 hrs by RT-PCR anlaysis. It counts as functional, cell-based.
Settings: not given
The essentials:
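GM04663 patient fibroblasts, about 500,000 per 10 cm dish in DMEM with 10% FBS, were grown overnight and then treated 24 h at 50 µM, with DMSO vehicle. Total RNA was extracted with Trizol and reverse-transcribed. ELP1 nt 2194–2593 (NM_003640.5) was amplified over 34 cycles with 63.8 °C annealing. Wild-type and aberrant transcripts were quantified by peak area against DNA standards of known size and concentration.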
Consider `Cc1ccc(CN(C)c2ncnc3c2cnn3C)o1`, for which the result was inactive.
In the case of `Cc1ccc(CNc2ncnc3[nH]ncc23)o1`, the outcome was inactive.
In the case of `Cc1ccc(C(C)Nc2ncnc3c2cnn3C)o1` (configuration not stated), the outcome was inactive.
For the compound `CN(Cc1ccco1)c1ncnc2c1cnn2C`, the result was inactive.
Take `c1coc(CNc2ncnc3[nH]nnc23)c1`: the result was inactive.
On to `c1coc(CNc2ncnc3sccc23)c1`, for which the outcome was Active.
For the compound `c1coc(CNc2ncnc3[nH]ccc23)c1`, the outcome was Active.
Still for that read-out and setting: under `c1coc(CNc2ncnc3ccsc23)c1` stands “Active”; under `c1coc(CNc2ncnc3cc[nH]c23)c1`, “Active”.

The test system of another data set is GM04078. Put plainly: Cytoprotective activity against BSO-induced toxicity in human GM04078 cells assessed as increase in cell viability preincubated for 24 hrs followed by BSO-stimulation and […] by resazurin fluorescence based assay. It counts as functional.
Settings: not given
As for `c1coc(CNc2nccc3[nH]cnc23)c1`, the Activity entry was “Dose-dependent effect”.

Test system in the next data set: not listed separately
Put plainly: Drug degradation in human liver microsomes at 2 uM measured up to 60 mins by RF-MS analysis. It counts as ADME, Tissue, Microsome. The conditions noted are these: read-out: Drug degradation.
In the case of `c1coc(CNc2ncnc3ccsc23)c1`, the metabolised at 1 h, 2 µM is above 50%.
